Measurements: ChEMBL document CHEMBL1132488, “On the bioactive conformation of NAN-190 (1) and MP3022 (2), 5-HT(1A) receptor antagonists” (J Med Chem, 1999)

How the values were obtained:
[1] = organism: Rattus norvegicus; assay: Induction of behavioral syndrome(FBP: flat body posture) by the compound in reserpine pretreated rats at a dose of 8.; type: functional
Method in brief: (§1)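 Male Wistar rats (260–300 g) were given reserpine 1 mg/kg sc in saline 18 h before testing. Test compound was then given alone ip as a 1% Tween 80 suspension (2 mL/kg). FBP and FT were each scored 0–3 and summed (maximum 15). n=6 per group; mean ± SEM; Newman–Keuls test.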

[2] = organism: Rattus norvegicus; assay: Induction of behavioral syndrome(FBP: flat body posture) by the compound in reserpine pretreated rats at a dose of 2.; type: functional
Method in brief: (§2)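 Male Wistar rats (260–300 g), groups of 6, given reserpine 1 mg/kg sc 18 h before test. Compounds given ip as 1% Tween 80 suspension. FBP and FT rated 0–3 in 45-s sessions every 3 min, starting 3 min after dosing. Score summed over 5 periods (max 15 per symptom). Mean ± SEM; Newman–Keuls test.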

[3] = organism: Rattus norvegicus; assay: Effect on 8-OH-DAPT- induced behavioral syndrome(FT: forepaw treading) by the compound in reserpine pretreated rats at a dose of 2.; type: functional
[4] = organism: Rattus norvegicus; assay: Induction of behavioral syndrome(FBP: flat body posture) by the compound in reserpine pretreated rats at a dose of 4.; type: functional; method in brief: as §1
[5] = organism: Rattus norvegicus; assay: Effective dose of the required to inhibit symptoms produced by 8-OH-DPAT; type: functional
Method in brief: (§3)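 Reserpinized male Wistar rats (reserpine 1 mg/kg sc, 18 h before), groups of 6. Compound given ip in 1% Tween 80 60 min before 8-OH-DPAT 5 mg/kg sc. FBP/FT rated 0–3 at 3, 6, 9, 12 and 15 min after agonist, summed (max 15). Mean ± SEM; Newman–Keuls test; ED50 with range.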

[6] = test system: Rattus norvegicus; assay: Induction of LLR(lower lip retraction) by the compound in rats at a dose of 8 mg/kg; type: functional
Method in brief: (§4)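 Male Wistar rats, groups of 6, given compound alone ip as 1% Tween 80 suspension. Lower incisor visibility scored 0/0.5/1 at 15, 30 and 45 min after dosing, summed (max 3 per rat). Mean ± SEM versus vehicle, Newman–Keuls test; ED50 with range.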

[7] = organism: Rattus norvegicus; assay: Effect on 8-OH-DAPT- induced behavioral syndrome(FT: forepaw treading) by the compound in reserpine pretreated rats at a dose of 4.; type: functional; method in brief: as §3
[8] = organism: Rattus norvegicus; assay: Induction of behavioral syndrome(FT: forepaw treading) by the compound in reserpine pretreated rats at a dose of 4.; type: functional; method in brief: as §1
[9] = organism: Rattus norvegicus; assay: Effect on 8-OH-DAPT- induced behavioral syndrome(FBP: flat body posture) by the compound in reserpine pretreated rats at a dose of 2.; type: functional
[10] = organism: Rattus norvegicus; assay: Effect on 8-OH-DAPT- induced behavioral syndrome(FBP: flat body posture) by the compound in reserpine pretreated rats at a dose of 4.; type: functional; method in brief: as §3
[11] = test system: Rattus norvegicus; assay: Induction of LLR(lower lip retraction) by the compound in rats at a dose of 4 mg/kg; type: functional; method in brief: as §4
[12] = organism: Rattus norvegicus; assay: Induction of behavioral syndrome(FT: forepaw treading) by the compound in reserpine pretreated rats at a dose of 2.; type: functional
[13] = test system: Rattus norvegicus; assay: Induction of LLR(lower lip retraction) by the compound in rats at a dose of 16 mg/kg; type: functional; method in brief: as §4
[14] = organism: Rattus norvegicus; assay: Effect on 8-OH-DAPT- induced behavioral syndrome(FBP: flat body posture) by the compound in reserpine pretreated rats at a dose of 8.; type: functional; method in brief: as §3
[15] = test system: Rattus norvegicus; assay: Effect on 8-OH-DPAT-Induced LLR(lower lip retraction) in rats at a dose of 4 mg/kg; type: functional
Method in brief: (§5)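 Male Wistar rats, groups of 6. Compound given ip in 1% Tween 80 45 min before 8-OH-DPAT 1 mg/kg sc. Lower incisor visibility scored 0/0.5/1 at 15, 30 and 45 min after agonist, summed (max 3). Mean ± SEM; Newman–Keuls test; ED50 with range.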

[16] = organism: Rattus norvegicus; assay: Induction of behavioral syndrome(FT: forepaw treading) by the compound in reserpine pretreated rats at a dose of 8.; type: functional; method in brief: as §1
[17] = organism: Rattus norvegicus; assay: Dose Inducing behavioral syndrome(FT: forepaw treading) by the compound in reserpine pretreated rats.; type: functional; method in brief: as §2
[18] = organism: Rattus norvegicus; assay: Effect on 8-OH-DAPT- induced behavioral syndrome(FT: forepaw treading) by the compound in reserpine pretreated rats at a dose of 8.; type: functional; method in brief: as §3
[19] = test system: Rattus norvegicus; assay: Effect on 8-OH-DPAT-Induced LLR(lower lip retraction) in rats at a dose of 16 mg/kg; type: functional; method in brief: as §5
[20] = test system: Rattus norvegicus; assay: Effect on 8-OH-DPAT-Induced LLR(lower lip retraction) in rats at a dose of 8 mg/kg; type: functional; method in brief: as §5
[21] = organism: Rattus norvegicus; assay: Dose inhibiting 8-OH-DPAT-induced behavioral syndrome(FBP: flat body posture) by the compound in reserpine pretreated rats.
[22] = biological target: T1, 5-hydroxytryptamine receptor 1A (Rattus norvegicus, UniProt P19327); assay: Ability to displace [3H]8-OH-DPAT from 5-hydroxytryptamine 1A receptor
T1 sequence (P19327 whole entry): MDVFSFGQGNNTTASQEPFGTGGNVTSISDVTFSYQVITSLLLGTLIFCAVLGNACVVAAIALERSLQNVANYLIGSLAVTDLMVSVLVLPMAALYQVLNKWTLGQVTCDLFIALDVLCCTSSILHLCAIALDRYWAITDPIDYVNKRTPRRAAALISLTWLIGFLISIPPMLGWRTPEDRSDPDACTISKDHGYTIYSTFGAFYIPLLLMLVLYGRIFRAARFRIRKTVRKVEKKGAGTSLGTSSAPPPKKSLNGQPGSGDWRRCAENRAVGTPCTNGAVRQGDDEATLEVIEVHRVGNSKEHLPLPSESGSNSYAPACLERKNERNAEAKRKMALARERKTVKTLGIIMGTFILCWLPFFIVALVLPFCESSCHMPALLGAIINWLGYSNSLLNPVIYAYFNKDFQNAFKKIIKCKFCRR
Method in brief: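 Rat hippocampal membranes, [3H]8-OH-DPAT radioligand. Ki from at least three competition experiments, each with 10–14 drug concentrations run in triplicate. Ki calculated with the Cheng–Prusoff equation.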

[23] = organism: Rattus norvegicus; assay: Induction of behavioral syndrome(FT: forepaw treading) by the compound in reserpine pretreated rats at a dose of 8; FT mean score; type: functional; method in brief: as §1
[24] = organism: Rattus norvegicus; assay: Effect on 8-OH-DAPT- induced behavioral syndrome(FT: forepaw treading) by the compound in reserpine pretreated rats at a dose of 4; FT mean score; type: functional; method in brief: as §3
[25] = organism: Rattus norvegicus; assay: Effect on 8-OH-DAPT- induced behavioral syndrome(FBP: flat body posture) by the compound in reserpine pretreated rats at a dose of 16; FBP mean score; type: functional; method in brief: as §3
[26] = test system: Rattus norvegicus; assay: Induction of LLR(lower lip retraction) by the compound in rats at a dose of 16 mg/kg; LLR score; type: functional; method in brief: as §4
[27] = organism: Rattus norvegicus; assay: Induction of behavioral syndrome(FBP: flat body posture) by the compound in reserpine pretreated rats at a dose of 8; type: functional; method in brief: as §1
[28] = organism: Rattus norvegicus; assay: Effect on 8-OH-DAPT- induced behavioral syndrome(FBP: flat body posture) by the compound in reserpine pretreated rats at a dose of 4; FBP mean score; type: functional; method in brief: as §3
[29] = organism: Rattus norvegicus; assay: Dose Inducing behavioral syndrome(FT: forepaw treading) by the compound in reserpine pretreated rats; type: functional; method in brief: as §2
[30] = test system: Rattus norvegicus; assay: Induction of LLR(lower lip retraction) by the compound in rats at a dose of 8 mg/kg; LLR score; type: functional; method in brief: as §4
[31] = test system: Rattus norvegicus; assay: Induction of LLR(lower lip retraction) by the compound in rats at a dose of 4 mg/kg; LLR score; type: functional; method in brief: as §4
[32] = organism: Rattus norvegicus; assay: Effective dose required to induce LLR(lower lip retraction); type: functional; method in brief: as §4
[33] = organism: Rattus norvegicus; assay: Induction of behavioral syndrome(FT: forepaw treading) by the compound in reserpine pretreated rats at a dose of 4; FT mean score; type: functional; method in brief: as §1
[34] = organism: Rattus norvegicus; assay: Induction of behavioral syndrome(FBP: flat body posture) by the compound in reserpine pretreated rats at a dose of 4; FBP mean score; type: functional; method in brief: as §1
[35] = organism: Rattus norvegicus; assay: Effect on 8-OH-DAPT- induced behavioral syndrome(FT: forepaw treading) by the compound in reserpine pretreated rats at a dose of 16; type: functional; method in brief: as §3
[36] = organism: Rattus norvegicus; assay: Dose Inducing behavioral syndrome(FBP: flat body posture) by the compound in reserpine pretreated rats; type: functional; method in brief: as §2
[37] = organism: Rattus norvegicus; assay: Induction of behavioral syndrome(FT: forepaw treading) by the compound in reserpine pretreated rats at a dose of 16; FT mean score; type: functional; method in brief: as §1
[38] = organism: Rattus norvegicus; assay: Effect on 8-OH-DAPT- induced behavioral syndrome(FBP: flat body posture) by the compound in reserpine pretreated rats at a dose of 8; FBP mean score; type: functional; method in brief: as §3
[39] = organism: Rattus norvegicus; assay: Effect on 8-OH-DAPT- induced behavioral syndrome(FT: forepaw treading) by the compound in reserpine pretreated rats at a dose of 8; FT mean score; type: functional; method in brief: as §3
[40] = organism: Rattus norvegicus; assay: Induction of behavioral syndrome(FBP: flat body posture) by the compound in reserpine pretreated rats at a dose of 16; FBP mean score; type: functional; method in brief: as §2

Compound `COc1ccccc1N1CCN(CCCCN2C(=O)[C@H]3CCCC[C@H]3C2=O)CC1` has an FBP mean score [1] of 0.2, an FBP mean score [2] of 0.1 and an FT mean score [3] of 3.8. It also gave an FBP mean score [4] of 0.2, an ED50 [5] of 7.5 mg/kg and an LLR score [6] of 0.5. It also gave an FT mean score [7] of 3.5, an FT mean score [8] of 0.2 and an FBP mean score [9] of 8.3. It also gave an FBP mean score [10] of 6.7, an LLR score [11] of 0.5 and an FT mean score [12] of 0.2. It also gave an LLR score [13] of 0.8, an FBP mean score [14] of 5.5 and an LLR score [15] of 1.7. The FT mean score [16] was 0.2, the ED50 [17] was 2.6 mg/kg and the FT mean score [18] was 0.5. The LLR score [19] was 0.7, the LLR score [20] was 1.3 and the ED50 [21] was 3.2 mg/kg. For the same compound, the Ki [22] was 4 nM.
Work on `O=C1[C@H]2CCCC[C@H]2C(=O)N1C1CCC(N2CCc3ccccc3C2)CC1` (some centres not stated) yielded a Ki [22] of 1600 nM.
`COc1ccccc1N1CCN(C2CCCC(n3nnc4ccccc43)C2)CC1` (configuration not stated) gave an FT mean score [23] of 0.3, an FT mean score [24] of 9.6 and an FBP mean score [25] of 6.2. The LLR score [26] was 1.6, the FBP mean score [27] was 0.5 and the FBP mean score [28] was 12.5. It also gave an ED50 [29] of 7 mg/kg, an LLR score [30] of 1.3 and an LLR score [31] of 0.9. For the same compound, the ED50 [32] was 8 mg/kg, the FT mean score [33] was 0.1 and the FBP mean score [34] was 0.6. The FT mean score [35] was 0.8, the ED50 [36] was 11 mg/kg and the FT mean score [37] was 0.1. It also gave an FBP mean score [38] of 7, an FT mean score [39] of 3.5 and an FBP mean score [40] of 1. For the same compound, the Ki [22] was 47 nM.
